In ChEMBL document CHEMBL1153829, “Exploiting chemical libraries, structure, and genomics in the search for kinase inhibitors” (Science, 1998):
Activity calls are given as the source filed them. No cut-off for these calls is given here.

Experiments:
Saccharomyces cerevisiae [1] = test: Increase in HSP12 mRNA level in delta snq2, delta pdr5 and delta erg6 knock out yeast YRP1 at 25 µM after 2 hrs by high-density oligonucleotide array; assay type: functional, organism-based
How it was run: (§1)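 Drug-sensitized S. cerevisiae cultures grown to late logarithmic phase, then exposed to 25 μM inhibitor for 2 h. Polyadenylated mRNA isolated, converted to biotin-labeled cRNA and hybridized to a set of four high-density arrays carrying more than 260,000 25-nucleotide oligomers. Transcripts scored as changed when they shifted more than twofold in triplicate hybridizations for each of two independent experiments.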

Saccharomyces cerevisiae [2] = test: Increase in CTT1 mRNA level in delta snq2, delta pdr5 and delta erg6 knock out yeast YRP1 at 25 µM after 2 hrs by high-density oligonucleotide array; assay type: functional, organism-based; conditions: 25 M; how it was run: as §1
Saccharomyces cerevisiae [3] = test: Increase in PHO84 mRNA level in delta snq2, delta pdr5 and delta erg6 knock out yeast YRP1 at 25 µM after 2 hrs by high-density oligonucleotide array; assay type: functional, organism-based; how it was run: as §1
Saccharomyces cerevisiae [4] = test: Increase in PHO8 mRNA level in delta snq2, delta pdr5 and delta erg6 knock out yeast YRP1 at 25 µM after 2 hrs by high-density oligonucleotide array; assay type: functional, organism-based; how it was run: as §1
Saccharomyces cerevisiae [5] = test: Increase in YBR296c mRNA level in delta snq2, delta pdr5 and delta erg6 knock out yeast YRP1 at 25 µM after 2 hrs by high-density oligonucleotide array; assay type: functional, organism-based; conditions: 25 M; how it was run: as §1
Saccharomyces cerevisiae [6] = test: Upregulation of YPT53 gene expression in delta snq2, delta pdr5 and delta erg6 knock out yeast YRP1 at 25 µM after 2 hrs by high-density oligonucleotide array; assay type: functional, organism-based; conditions: 25 M
How it was run: (§2)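 Drug-sensitized yeast strain grown to late logarithmic phase, then exposed to 25 μM inhibitor for 2 h. Polyadenylated mRNA was isolated and converted to biotin-labeled cRNA, which was hybridized to a set of four arrays carrying over 260,000 25-nucleotide oligomers. Transcripts changing more than twofold were scored, from triplicate hybridizations in each of two independent experiments.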

Saccharomyces cerevisiae [7] = test: Upregulation of PMC1 gene expression in delta snq2, delta pdr5 and delta erg6 knock out yeast YRP1 at 25 µM after 2 hrs by high-density oligonucleotide array; assay type: functional, organism-based; how it was run: as §2
Saccharomyces cerevisiae [8] = test: Upregulation of INO1 gene expression in delta snq2, delta pdr5 and delta erg6 knock out yeast YRP1 at 25 µM after 2 hrs by high-density oligonucleotide array; assay type: functional, organism-based; conditions: 25 M; how it was run: as §2
Saccharomyces cerevisiae [9] = test: Decrease in RPL26B mRNA level in delta snq2, delta pdr5 and delta erg6 knock out yeast YRP1 at 25 µM after 2 hrs by high-density oligonucleotide array; assay type: functional; how it was run: as §1
Saccharomyces cerevisiae [10] = test: Effect on YBR147w gene expression in delta snq2, delta pdr5 and delta erg6 knock out yeast YRP1 bearing cdc28-4 mutant allele assessed as change in mRNA level at 25 µM after 2 hrs by high-density oligonucleotide array; assay type: functional, organism-based
Saccharomyces cerevisiae [11] = test: Effect on YOL155C gene expression in delta snq2, delta pdr5 and delta erg6 knock out yeast YRP1 bearing cdc28-4 mutant allele assessed as change in mRNA level at 25 µM after 2 hrs by high-density oligonucleotide array; assay type: functional, organism-based
Saccharomyces cerevisiae [12] = test: Induction of HAP4 gene expression in delta snq2, delta pdr5 and delta erg6 knock out yeast YRP1 bearing cdc28-4 mutant allele at 25 µM after 2 hrs by high-density oligonucleotide array; assay type: functional, organism-based; conditions: 25 M
How it was run: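 cdc28-4 temperature-sensitive strain and its isogenic wild type were profiled at the permissive temperature of 25°C. Polyadenylated mRNA was converted to biotin-labeled cRNA and hybridized to high-density oligonucleotide arrays. Transcripts changing more than twofold were scored, from triplicate hybridizations of RNA from a single experiment.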

Saccharomyces cerevisiae [13] = test: Effect on ACH1 gene expression in delta snq2, delta pdr5 and delta erg6 knock out yeast YRP1 bearing cdc28-4 mutant allele assessed as change in mRNA level at 25 µM after 2 hrs by high-density oligonucleotide array; assay type: functional, organism-based; conditions: 25 M
Saccharomyces cerevisiae [14] = test: Effect on ATR1 gene expression in delta snq2, delta pdr5 and delta erg6 knock out yeast YRP1 bearing cdc28-4 mutant allele assessed as change in mRNA level at 25 µM after 2 hrs by high-density oligonucleotide array; assay type: functional, organism-based
Saccharomyces cerevisiae [15] = test: Effect on YNR009w gene expression in delta snq2, delta pdr5 and delta erg6 knock out yeast YRP1 assessed as change in mRNA level at 25 µM after 2 hrs by high-density oligonucleotide array; assay type: functional, organism-based; how it was run: as §1
Saccharomyces cerevisiae [16] = test: Effect on YHR143W gene expression in delta snq2, delta pdr5 and delta erg6 knock out yeast YRP1 assessed as change in mRNA level at 25 µM after 2 hrs by high-density oligonucleotide array; assay type: functional, organism-based; conditions: 25 M; how it was run: as §1
Saccharomyces cerevisiae [17] = test: Increase in PHO80 mRNA level in delta snq2, delta pdr5 and delta erg6 knock out yeast YRP1 at 25 µM after 2 hrs by high-density oligonucleotide array; assay type: functional, organism-based; how it was run: as §1
Saccharomyces cerevisiae [18] = test: Effect on YLR311C gene expression in delta snq2, delta pdr5 and delta erg6 knock out yeast YRP1 bearing cdc28-4 mutant allele assessed as change in mRNA level at 25 µM after 2 hrs by high-density oligonucleotide array; assay type: functional, organism-based; conditions: 25 M
Saccharomyces cerevisiae [19] = test: Effect on YOR248W gene expression in delta snq2, delta pdr5 and delta erg6 knock out yeast YRP1 bearing cdc28-4 mutant allele assessed as change in mRNA level at 25 µM after 2 hrs by high-density oligonucleotide array; assay type: functional, organism-based; conditions: 25 M
Saccharomyces cerevisiae [20] = test: Effect on HTA1 gene expression in delta snq2, delta pdr5 and delta erg6 knock out yeast YRP1 bearing cdc28-4 mutant allele assessed as change in mRNA level at 25 µM after 2 hrs by high-density oligonucleotide array; assay type: functional, organism-based
Saccharomyces cerevisiae [21] = test: Effect on HTA2 gene expression in delta snq2, delta pdr5 and delta erg6 knock out yeast YRP1 bearing cdc28-4 mutant allele assessed as change in mRNA level at 25 µM after 2 hrs by high-density oligonucleotide array; assay type: functional, organism-based
Saccharomyces cerevisiae [22] = test: Upregulation of YDL223c gene expression in delta snq2, delta pdr5 and delta erg6 knock out yeast YRP1 at 25 µM after 2 hrs by high-density oligonucleotide array; assay type: functional, organism-based; conditions: 25 M; how it was run: as §2
Saccharomyces cerevisiae [23] = test: Upregulation of YER150w gene expression in delta snq2, delta pdr5 and delta erg6 knock out yeast YRP1 at 25 µM after 2 hrs by high-density oligonucleotide array; assay type: functional, organism-based; conditions: 25 M; how it was run: as §2
Saccharomyces cerevisiae [24] = test: Effect on TFS1 gene expression in delta snq2, delta pdr5 and delta erg6 knock out yeast YRP1 assessed as change in mRNA level at 25 µM after 2 hrs by high-density oligonucleotide array; assay type: functional, organism-based; how it was run: as §1
Saccharomyces cerevisiae [25] = test: Effect on YBR214w gene expression in delta snq2, delta pdr5 and delta erg6 knock out yeast YRP1 assessed as change in mRNA level at 25 µM after 2 hrs by high-density oligonucleotide array; assay type: functional, organism-based; how it was run: as §1
Saccharomyces cerevisiae [26] = test: Effect on CTS1 gene expression in delta snq2, delta pdr5 and delta erg6 knock out yeast YRP1 assessed as change in mRNA level at 25 µM after 2 hrs by high-density oligonucleotide array; assay type: functional, organism-based; conditions: 25 M; how it was run: as §1
Saccharomyces cerevisiae [27] = test: Induction of PCK1 gene expression in delta snq2, delta pdr5 and delta erg6 knock out yeast YRP1 at 25 µM after 2 hrs by high-density oligonucleotide array; assay type: functional, organism-based; conditions: 25 M; how it was run: as §2
Saccharomyces cerevisiae [28] = test: Effect on PGM2 gene expression in delta snq2, delta pdr5 and delta erg6 knock out yeast YRP1 assessed as change in mRNA level at 25 µM after 2 hrs by high-density oligonucleotide array; assay type: functional, organism-based; conditions: 25 M; how it was run: as §1
Saccharomyces cerevisiae [29] = test: Upregulation of HSP104 gene expression in delta snq2, delta pdr5 and delta erg6 knock out yeast YRP1 at 25 µM after 2 hrs by high-density oligonucleotide array; assay type: functional, organism-based; conditions: 25 M; how it was run: as §2
Saccharomyces cerevisiae [30] = test: Upregulation of PDR15 gene expression in delta snq2, delta pdr5 and delta erg6 knock out yeast YRP1 at 25 µM after 2 hrs by high-density oligonucleotide array; assay type: functional, organism-based; conditions: 25 M; how it was run: as §2

| SMILES | Activity (Saccharomyces cerevisiae [1]) | Activity (Saccharomyces cerevisiae [2]) | Activity (Saccharomyces cerevisiae [3]) | Activity (Saccharomyces cerevisiae [4]) | Activity (Saccharomyces cerevisiae [5]) | Activity (Saccharomyces cerevisiae [6]) | Activity (Saccharomyces cerevisiae [7]) | Activity (Saccharomyces cerevisiae [8]) | fold change (FC) (Saccharomyces cerevisiae [9]) | Activity (Saccharomyces cerevisiae [10]) | Activity (Saccharomyces cerevisiae [11]) | Activity (Saccharomyces cerevisiae [12]) | Activity (Saccharomyces cerevisiae [13]) | Activity (Saccharomyces cerevisiae [14]) | Activity (Saccharomyces cerevisiae [15]) | Activity (Saccharomyces cerevisiae [16]) | Activity (Saccharomyces cerevisiae [17]) | Activity (Saccharomyces cerevisiae [18]) | Activity (Saccharomyces cerevisiae [19]) | Activity (Saccharomyces cerevisiae [20]) | other results |
| --- | --- | --- | --- | --- | --- | --- | --- | --- | --- | --- | --- | --- | --- | --- | --- | --- | --- | --- | --- | --- | --- |
| CC(C)n1cnc2/c(=N/c3cccc(Cl)c3)nc(NCCO)[nH]c21 | Active | Active | Active | Active | Active | Active | Active | Active | 3 | Active | Active | Active | Active | Active | Active | Active | Active | Active | Active | Active | Activity (Saccharomyces cerevisiae [21]): Active; Activity (Saccharomyces cerevisiae [22]): Active; Activity (Saccharomyces cerevisiae [23]): Active; Activity (Saccharomyces cerevisiae [24]): Active; Activity (Saccharomyces cerevisiae [25]): Active; Activity (Saccharomyces cerevisiae [26]): Active; Activity (Saccharomyces cerevisiae [27]): Active; Activity (Saccharomyces cerevisiae [28]): Active; Activity (Saccharomyces cerevisiae [29]): Active; Activity (Saccharomyces cerevisiae [30]): Active |
| CN1CC[C@H](c2c(O)cc(O)c3c(=O)cc(-c4ccccc4Cl)oc23)[C@H](O)C1 [ALVOCIDIB] | Active | Active | Active | Active | Active | Active | Active | Active | 3 | Active | Active | Active | Active | Active | Active | Active | Active | Active | Active | Active | Activity (Saccharomyces cerevisiae [21]): Active; Activity (Saccharomyces cerevisiae [22]): Active; Activity (Saccharomyces cerevisiae [23]): Active; Activity (Saccharomyces cerevisiae [24]): Active; Activity (Saccharomyces cerevisiae [25]): Active; Activity (Saccharomyces cerevisiae [26]): Active; Activity (Saccharomyces cerevisiae [27]): Active; Activity (Saccharomyces cerevisiae [28]): Active; Activity (Saccharomyces cerevisiae [29]): Active; Activity (Saccharomyces cerevisiae [30]): Active |
